The target in data set [1] is Serine/threonine-protein kinase 32A (Homo sapiens) (UniProt Q8WU08). Nature of the data set: Inhibition of human full length YANK1 (M1 to L396 residues) expressed in mammalian expression system assessed as residual activity at 10 uM by kinome scan method relative to control. The method in brief:
(§1)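 KINOMEscan binding assay, test compound at 10 μM against a 52-kinase panel. % Ctrl = (compound signal − positive control signal)/(negative control signal − positive control signal) × 100, with DMSO as negative control (100%) and a positive control (0%).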

The target in data set [2] is Phosphatidylinositol 4-phosphate 5-kinase type-1 alpha (Homo sapiens) (UniProt Q99755). The experiment in a line: Inhibition of human full length PIP5K1A (M1 to H562 residues) expressed in bacterial expression system assessed as residual activity at 10 uM by kinome scan method relative to control. The method in brief: as §1
The target of data set [3] is Serine/threonine-protein kinase/endoribonuclease IRE1 (Homo sapiens) (UniProt O75460). The experiment in a line: Inhibition of human partial length ERN1 (S551 to E852 residues) expressed in mammalian expression system assessed as residual activity at 10 uM by kinome scan method relative to control. The method in brief:
as §1

Data set [4] deals with Dual specificity mitogen-activated protein kinase kinase 7 (Homo sapiens) (UniProt O14733). The experiment in a line: Inhibition of human full length MKK7 (M1 to R419 residues) expressed in mammalian expression system assessed as residual activity at 10 uM by kinome scan method relative to control. The method in brief:
as §1

The subject of a further data set is U-87 MG. Nature of the data set: Antitumour activity against human U87MG cells xenografted in ICR nude mouse assessed as tumour growth inhibition at 30 mg/kg, po every other day for 24 days relative to control. Particulars: 576 h, time 24 day, read-out: TGI. It counts as functional, U-87MG ATCC. The method in brief: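 Male ICR nude mice inoculated subcutaneously with 5 × 10⁶ U87MG cells. Once tumours reached about 200 mm³, mice were randomised and dosed by oral gavage every other day for 24 days. Tumour volume (length × width² × 0.5) and body weight recorded every 4 days. Inhibition = 100 × {1 − [(final − initial volume) treated]/[(final − initial volume) vehicle]}.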
(In general: A xenograft is tissue or cells of one species grown in another, often human tumour cells in immunodeficient mice.)

The target in data set [5] is Mitotic checkpoint serine/threonine-protein kinase BUB1 (Homo sapiens) (UniProt O43683). Nature of the data set: Inhibition of human partial length BUB1 (Q724 to K1085 residues) expressed in bacterial system assessed as residual activity at 10 uM by kinome scan method relative to control. The method in brief: as §1
For data set [6], the target named is Phosphatidylinositol 4,5-bisphosphate 3-kinase catalytic subunit delta isoform (Homo sapiens) (UniProt O00329). The experiment in a line: Inhibition of human partial length PIK3CD (R108 to Q1044 residues) expressed in mammalian expression system assessed as residual activity at 10 uM by kinome scan method relative to control. The method in brief: (§2)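 KINOMEscan competitive binding screen at 10 μM test compound against a 52-kinase panel. Output is % Ctrl = (test signal − positive control signal)/(negative control signal − positive control signal) × 100. DMSO is the negative control (100%) and the positive control is set to 0%.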

Data set [7] in a line: Toxicity in ICR nude mouse xenografted with U87MG cells assessed as reduction in body weight at 30 to 60 mg/kg, po every other day for 24 days. The data set is classed as organism-based. The settings on record: in vivo, 576 h, dose 30-60 mg/kg, time 24 day. A digest of the protocol:
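Male ICR nude mice were implanted subcutaneously with 5 × 10^6 U87MG cells. When tumors reached about 200 mm³, mice were randomized and given 30 or 60 mg/kg by oral gavage every other day for 24 days. Body weight and tumor volume (length × width² × 0.5) were recorded every 4 days, with a vehicle-treated group as comparator.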

Data set [8] concerns the target Receptor-interacting serine/threonine-protein kinase 1 (Homo sapiens) (UniProt Q13546). Nature of the data set: Inhibition of human partial length RIPK1 (M1 to K305 residues) expressed in bacterial expression system assessed as residual activity at 10 uM by kinome scan method relative to control. The method in brief: as §2
Data set [9] concerns the target Cyclin-dependent kinase 18 (Homo sapiens) (UniProt Q07002). Nature of the data set: Inhibition of human full length PCTK3 (M3 to F474 residues) expressed in bacterial expression system assessed as residual activity at 10 uM by kinome scan method relative to control. The method in brief:
as §1

Data set [10] addresses Phosphatidylinositol 3-kinase catalytic subunit type 3 (Homo sapiens) (UniProt Q8NEB9). The experiment in a line: Inhibition of human partial length VPS34 (S282 to H879 residues) expressed in mammalian expression system assessed as residual activity at 10 uM by kinome scan method relative to control. The method in brief: as §2
Data set [11] deals with Activin receptor type-2B (Homo sapiens) (UniProt Q13705). Nature of the data set: Inhibition of human partial length ACVR2B (H169 to D504 residues) expressed in bacterial system assessed as residual activity at 10 uM by kinome scan method relative to control. The method in brief:
as §1

Data set [12] is described as follows: MRT(0 to infinity) in Sprague-Dawley rat at 5 mg/kg, po. The settings on record: in vivo. The data set is classed as ADME, organism-based. A digest of the protocol:
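Male Sprague-Dawley rats (n = 3) received a single 5 mg/kg oral gavage dose formulated as a suspension in 0.5% methylcellulose. Plasma concentration-time curves were recorded and mean PK parameters derived.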

Data set [13] deals with 1-phosphatidylinositol 3-phosphate 5-kinase (Homo sapiens) (UniProt Q9Y2I7). The experiment in a line: Inhibition of human partial length PIKFYVE (F1512 to C2098 residues) expressed in mammalian expression system assessed as residual activity at 10 uM by kinome scan method relative to control. The method in brief:
as §2

Data set [14] addresses Mitogen-activated protein kinase kinase kinase 13 (Homo sapiens) (UniProt O43283). Nature of the data set: Inhibition of human full length LZK (M1 to W966 residues) expressed in bacterial expression system assessed as residual activity at 10 uM by kinome scan method relative to control. The method in brief:
as §1

Data set [15] has as its target Phosphatidylinositol 4,5-bisphosphate 3-kinase catalytic subunit alpha isoform (Homo sapiens, UniProt P42336). The experiment in a line: Inhibition of human partial length PIK3CA (R108 to N1068 residues) expressed in mammalian expression system assessed as residual activity at 10 uM by kinome scan method relative to control. The method in brief:
as §2

Data set [16] concerns the target Cyclin-dependent kinase-like 3 (Homo sapiens) (UniProt Q8IVW4). The experiment in a line: Inhibition of human partial length CDKL1 (M1 to D327 residues) expressed in bacterial system assessed as residual activity at 10 uM by kinome scan method relative to control. A digest of the protocol:
as §1

The target of data set [17] is Mitogen-activated protein kinase kinase kinase 15 (Homo sapiens) (UniProt Q6ZN16). Nature of the data set: Inhibition of human partial length MAP3K15 (T625 to L932 residues) expressed in bacterial expression system assessed as residual activity at 10 uM by kinome scan method relative to control. A digest of the protocol:
as §1

Data set [18] can be described thus: Cmax in Sprague-Dawley rat at 5 mg/kg, po. It counts as ADME, organism-based. On the set-up: route oral, dose 5 mg/kg. Particulars: in vivo. A digest of the protocol:
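Male Sprague-Dawley rats (n = 3) given a single oral gavage of 5 mg/kg as a homogeneous opaque suspension in 0.5% methylcellulose; plasma concentration-time curves used to derive mean PK parameters.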

The target in data set [19] is Phosphatidylinositol 4-kinase beta (Homo sapiens) (UniProt Q9UBF8). The experiment in a line: Inhibition of human partial length PIK4CB (M1 to M828 residues) expressed in mammalian expression system assessed as residual activity at 10 uM by kinome scan method relative to control. The method in brief:
as §2

The target of data set [20] is Serine/threonine-protein kinase mTOR (Homo sapiens, UniProt P42345). The experiment in a line: Inhibition of recombinant human N-terminal FLAG-tagged mTOR (1362 to end amino acids) using ULight-4E-BP1 as substrate incubated for 1 hr by LANCE Ultra assay. (TR-FRET usually uses a lanthanide donor and a delayed reading to cut background.)

The values below come from ChEMBL document CHEMBL4732196, “Structural optimization towards promising β-methyl-4-acrylamido quinoline derivatives as PI3K/mTOR dual inhibitors for anti-cancer therapy: The in vitro and in vivo biological evaluation” (Eur J Med Chem, 2021).

Chain of Phosphatidylinositol 4-kinase beta (Homo sapiens) (Q9UBF8 2-816 limits assumed): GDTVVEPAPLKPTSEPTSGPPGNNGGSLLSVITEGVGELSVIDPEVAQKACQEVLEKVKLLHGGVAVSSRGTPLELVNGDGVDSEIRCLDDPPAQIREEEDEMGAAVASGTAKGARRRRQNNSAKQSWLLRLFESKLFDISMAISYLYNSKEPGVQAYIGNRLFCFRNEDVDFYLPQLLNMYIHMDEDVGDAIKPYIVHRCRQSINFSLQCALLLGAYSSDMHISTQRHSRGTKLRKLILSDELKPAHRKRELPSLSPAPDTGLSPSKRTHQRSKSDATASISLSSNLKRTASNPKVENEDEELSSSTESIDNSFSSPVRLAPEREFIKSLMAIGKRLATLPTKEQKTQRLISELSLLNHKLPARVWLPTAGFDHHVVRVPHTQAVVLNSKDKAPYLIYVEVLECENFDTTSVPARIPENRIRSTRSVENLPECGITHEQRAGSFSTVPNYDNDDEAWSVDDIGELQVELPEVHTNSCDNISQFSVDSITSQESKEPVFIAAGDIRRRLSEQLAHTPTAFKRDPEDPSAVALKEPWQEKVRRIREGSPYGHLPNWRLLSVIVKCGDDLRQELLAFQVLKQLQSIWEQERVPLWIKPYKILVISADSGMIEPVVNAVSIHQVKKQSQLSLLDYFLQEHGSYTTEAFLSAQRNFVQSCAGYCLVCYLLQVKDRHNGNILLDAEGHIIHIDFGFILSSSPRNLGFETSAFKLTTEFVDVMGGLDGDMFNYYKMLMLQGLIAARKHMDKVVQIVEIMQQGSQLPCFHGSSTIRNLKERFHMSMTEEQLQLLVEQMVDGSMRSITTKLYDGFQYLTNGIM
Chain of Serine/threonine-protein kinase/endoribonuclease IRE1 (Homo sapiens) (O75460 19-977 limits assumed): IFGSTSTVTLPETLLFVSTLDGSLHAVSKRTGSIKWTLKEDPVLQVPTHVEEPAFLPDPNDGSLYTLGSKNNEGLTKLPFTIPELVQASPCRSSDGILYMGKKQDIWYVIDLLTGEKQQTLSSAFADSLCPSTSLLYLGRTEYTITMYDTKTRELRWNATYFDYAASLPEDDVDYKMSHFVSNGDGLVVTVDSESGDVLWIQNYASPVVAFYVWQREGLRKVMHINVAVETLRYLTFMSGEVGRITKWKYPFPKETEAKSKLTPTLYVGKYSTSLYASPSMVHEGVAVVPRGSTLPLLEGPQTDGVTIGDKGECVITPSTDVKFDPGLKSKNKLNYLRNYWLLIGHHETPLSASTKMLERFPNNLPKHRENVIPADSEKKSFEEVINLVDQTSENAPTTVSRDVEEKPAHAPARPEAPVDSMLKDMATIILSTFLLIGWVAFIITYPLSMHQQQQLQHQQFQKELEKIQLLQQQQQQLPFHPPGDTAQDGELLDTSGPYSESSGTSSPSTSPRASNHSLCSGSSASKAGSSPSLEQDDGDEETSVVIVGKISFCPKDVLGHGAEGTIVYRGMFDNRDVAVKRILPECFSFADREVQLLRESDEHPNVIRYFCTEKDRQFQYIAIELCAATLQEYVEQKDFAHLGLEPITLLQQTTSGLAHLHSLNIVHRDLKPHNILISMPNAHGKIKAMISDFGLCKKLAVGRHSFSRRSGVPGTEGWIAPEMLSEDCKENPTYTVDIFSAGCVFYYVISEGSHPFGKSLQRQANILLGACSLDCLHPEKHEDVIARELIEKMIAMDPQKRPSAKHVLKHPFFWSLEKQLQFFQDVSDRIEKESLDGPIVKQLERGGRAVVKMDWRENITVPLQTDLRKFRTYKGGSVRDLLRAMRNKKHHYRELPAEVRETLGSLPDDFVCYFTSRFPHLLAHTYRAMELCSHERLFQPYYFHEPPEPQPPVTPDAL
Chain of Cyclin-dependent kinase-like 3 (Homo sapiens) (Q8IVW4 whole entry, looked up, the tested form may be a part): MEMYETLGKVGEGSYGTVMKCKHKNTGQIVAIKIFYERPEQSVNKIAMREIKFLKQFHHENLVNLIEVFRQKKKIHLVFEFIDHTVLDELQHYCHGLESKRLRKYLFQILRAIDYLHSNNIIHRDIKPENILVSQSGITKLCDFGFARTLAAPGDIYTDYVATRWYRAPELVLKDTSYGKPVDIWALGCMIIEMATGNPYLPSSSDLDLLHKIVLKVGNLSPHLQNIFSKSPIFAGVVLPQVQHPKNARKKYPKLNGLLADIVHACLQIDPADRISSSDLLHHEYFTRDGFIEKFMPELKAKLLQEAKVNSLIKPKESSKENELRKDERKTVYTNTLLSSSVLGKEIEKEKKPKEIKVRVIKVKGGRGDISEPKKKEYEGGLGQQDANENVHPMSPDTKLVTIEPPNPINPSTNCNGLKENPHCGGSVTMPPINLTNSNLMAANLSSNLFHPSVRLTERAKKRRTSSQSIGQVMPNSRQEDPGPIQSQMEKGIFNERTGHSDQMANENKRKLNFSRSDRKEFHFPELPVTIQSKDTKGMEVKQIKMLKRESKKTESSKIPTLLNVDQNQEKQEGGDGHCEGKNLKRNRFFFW
Chain of Cyclin-dependent kinase 18 (Homo sapiens) (Q07002 whole entry, the tested form may be a part): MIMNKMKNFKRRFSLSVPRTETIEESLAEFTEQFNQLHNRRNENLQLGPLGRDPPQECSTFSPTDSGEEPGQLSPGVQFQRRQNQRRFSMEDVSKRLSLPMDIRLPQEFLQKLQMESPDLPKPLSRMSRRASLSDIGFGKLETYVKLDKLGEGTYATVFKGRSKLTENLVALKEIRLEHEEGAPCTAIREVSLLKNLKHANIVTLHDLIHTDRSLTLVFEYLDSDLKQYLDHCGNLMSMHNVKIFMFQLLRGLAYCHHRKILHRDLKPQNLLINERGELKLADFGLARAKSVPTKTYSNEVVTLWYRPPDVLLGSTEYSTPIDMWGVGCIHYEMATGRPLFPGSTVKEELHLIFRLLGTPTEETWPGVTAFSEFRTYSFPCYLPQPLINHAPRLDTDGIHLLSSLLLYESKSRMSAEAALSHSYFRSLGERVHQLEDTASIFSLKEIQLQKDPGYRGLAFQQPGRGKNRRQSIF
Chain of Mitogen-activated protein kinase kinase kinase 15 (Homo sapiens) (Q6ZN16 whole entry, the tested form may be a part): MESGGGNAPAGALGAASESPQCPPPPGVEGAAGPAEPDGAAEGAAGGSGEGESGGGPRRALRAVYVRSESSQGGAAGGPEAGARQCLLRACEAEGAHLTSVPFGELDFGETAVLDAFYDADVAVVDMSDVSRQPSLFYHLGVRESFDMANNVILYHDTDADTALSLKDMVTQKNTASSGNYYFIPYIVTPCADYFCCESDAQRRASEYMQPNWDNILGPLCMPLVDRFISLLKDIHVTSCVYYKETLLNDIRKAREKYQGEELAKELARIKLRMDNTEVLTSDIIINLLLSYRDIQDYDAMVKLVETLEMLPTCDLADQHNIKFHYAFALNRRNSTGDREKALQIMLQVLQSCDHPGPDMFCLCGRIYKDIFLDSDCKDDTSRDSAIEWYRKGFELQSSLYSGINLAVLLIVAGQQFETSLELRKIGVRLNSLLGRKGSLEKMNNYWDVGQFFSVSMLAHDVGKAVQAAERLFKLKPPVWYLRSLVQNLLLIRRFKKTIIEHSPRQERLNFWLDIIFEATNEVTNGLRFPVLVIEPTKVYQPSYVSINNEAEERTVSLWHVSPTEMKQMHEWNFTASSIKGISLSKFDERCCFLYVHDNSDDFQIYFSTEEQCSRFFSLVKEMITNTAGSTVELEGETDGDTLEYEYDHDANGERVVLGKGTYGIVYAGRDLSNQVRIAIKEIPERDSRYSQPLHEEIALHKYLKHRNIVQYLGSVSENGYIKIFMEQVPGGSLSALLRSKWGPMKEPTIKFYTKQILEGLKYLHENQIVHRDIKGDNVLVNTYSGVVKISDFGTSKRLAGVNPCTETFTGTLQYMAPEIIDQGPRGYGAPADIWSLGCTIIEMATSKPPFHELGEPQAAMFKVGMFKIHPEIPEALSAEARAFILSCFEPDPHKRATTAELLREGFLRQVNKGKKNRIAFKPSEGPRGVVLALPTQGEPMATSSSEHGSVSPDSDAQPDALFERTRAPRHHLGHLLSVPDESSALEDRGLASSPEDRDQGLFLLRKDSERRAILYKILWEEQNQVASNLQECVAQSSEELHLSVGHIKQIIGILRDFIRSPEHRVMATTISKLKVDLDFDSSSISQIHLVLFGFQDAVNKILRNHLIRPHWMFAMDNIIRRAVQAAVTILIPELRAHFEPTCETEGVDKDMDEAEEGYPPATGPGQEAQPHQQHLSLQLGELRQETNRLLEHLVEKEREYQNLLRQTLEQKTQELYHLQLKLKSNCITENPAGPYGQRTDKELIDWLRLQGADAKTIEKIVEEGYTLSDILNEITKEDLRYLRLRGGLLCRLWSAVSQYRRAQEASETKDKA
Chain of Receptor-interacting serine/threonine-protein kinase 1 (Homo sapiens) (Q13546 whole entry, the tested form may be a part): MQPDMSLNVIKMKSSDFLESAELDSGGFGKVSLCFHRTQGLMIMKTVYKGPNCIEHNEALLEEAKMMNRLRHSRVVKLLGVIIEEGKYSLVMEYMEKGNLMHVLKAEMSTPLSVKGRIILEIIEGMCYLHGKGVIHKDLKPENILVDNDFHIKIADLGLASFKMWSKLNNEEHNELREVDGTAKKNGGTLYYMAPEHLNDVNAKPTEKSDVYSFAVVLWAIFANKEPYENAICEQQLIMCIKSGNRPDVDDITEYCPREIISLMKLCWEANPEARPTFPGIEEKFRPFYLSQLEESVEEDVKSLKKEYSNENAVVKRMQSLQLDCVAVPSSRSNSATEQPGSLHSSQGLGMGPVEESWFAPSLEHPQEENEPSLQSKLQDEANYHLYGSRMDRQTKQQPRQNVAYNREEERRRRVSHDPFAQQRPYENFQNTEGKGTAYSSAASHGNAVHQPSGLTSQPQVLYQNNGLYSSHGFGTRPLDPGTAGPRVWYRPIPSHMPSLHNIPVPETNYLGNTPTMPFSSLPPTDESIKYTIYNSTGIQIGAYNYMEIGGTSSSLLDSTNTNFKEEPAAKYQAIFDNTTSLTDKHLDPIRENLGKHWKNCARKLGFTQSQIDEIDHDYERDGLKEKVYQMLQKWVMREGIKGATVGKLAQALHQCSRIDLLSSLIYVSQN

By MRT inf is commonly meant the average time that molecules of a dose stay in the body. The Cmax is the peak of the concentration-time curve. As a reminder, the IC50 is the concentration needed to halve the response being measured. Regarding `COc1ncc(-c2ccc3nccc(/C(C)=C/C(=O)N4CCN(C)CC4)c3c2)cc1NS(=O)(=O)c1ccc(F)cc1F`, the Activity in data set [1] was 84%; in [2], 45%; in data set [3], 54%; in [4] it was 73%; in data set [5], 91%; in data set [6] it was 0%. The Activity result is “Non-Toxic” in [7]; 87% in data set [8]; 78% in [9]; 0.1% in data set [10]; 100% in data set [11]; 1.9% in [13]. In addition, the Activity in data set [14] worked out at 53%; in data set [15], 0%; in [16], 100%; in data set [17] it was 45%; in data set [19] it was 0.55%. For the same compound, the inhibition in vivo at 30 mg/kg in the data set with U-87 MG is 93.5%. In data set [12], this compound gave an MRT inf of 2.57 h. The Cmax in [18] was determined as 903 ng/mL. In addition, the IC50 in data set [20] was found to be 5 nM.
